Most compounds without a hit are left out; they make up all but 2.3% or so of the library.
TRPC4 act = activators of mouse TRPC4 channel. B-score at 10 µM. AID 2237. actives 0.49% (n = 310,000). HEK293 TRPC4beta/mu-opioid, Fluo4 calcium fluorescence; hits give high values;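 active means B-score above 5 SD of library B-scores, and initial fluorescence ratio not above library mean plus 5 SD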;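 further: positive B-score marks a calcium rise read as TRPC4 activation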
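Test system: HEK293 cells stably co-expressing mouse TRPC4beta and mu-opioid receptor | Schedule: Fluo4 dye loading 45 min at room temperature, 110 s recording | Measured by: Kinetic Fluo4 calcium fluorescence, 5 s baseline at 1 Hz | Evaluation: B score of integrated ratio | Controls: Buffer (low) and maximal DAMGO (high)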
TRPC6 inh = inhibitors of mouse TRPC6 channel. Q61143. HEK293-TRPC6, membrane potential dye, ACh-evoked depolarization; hits give low values. B-score at 10 µM. actives 1.1% (n = 310,000). AID 2553;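 active means B-score under library mean minus 3 SD, initial fluorescence not abnormally high, positive integrated signal ratio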;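 further: B-score derived from integrated fluorescence ratio over the kinetic read; more negative B-score means stronger inhibition of depolarization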
Target sequence (Q61143 whole entry, looked up): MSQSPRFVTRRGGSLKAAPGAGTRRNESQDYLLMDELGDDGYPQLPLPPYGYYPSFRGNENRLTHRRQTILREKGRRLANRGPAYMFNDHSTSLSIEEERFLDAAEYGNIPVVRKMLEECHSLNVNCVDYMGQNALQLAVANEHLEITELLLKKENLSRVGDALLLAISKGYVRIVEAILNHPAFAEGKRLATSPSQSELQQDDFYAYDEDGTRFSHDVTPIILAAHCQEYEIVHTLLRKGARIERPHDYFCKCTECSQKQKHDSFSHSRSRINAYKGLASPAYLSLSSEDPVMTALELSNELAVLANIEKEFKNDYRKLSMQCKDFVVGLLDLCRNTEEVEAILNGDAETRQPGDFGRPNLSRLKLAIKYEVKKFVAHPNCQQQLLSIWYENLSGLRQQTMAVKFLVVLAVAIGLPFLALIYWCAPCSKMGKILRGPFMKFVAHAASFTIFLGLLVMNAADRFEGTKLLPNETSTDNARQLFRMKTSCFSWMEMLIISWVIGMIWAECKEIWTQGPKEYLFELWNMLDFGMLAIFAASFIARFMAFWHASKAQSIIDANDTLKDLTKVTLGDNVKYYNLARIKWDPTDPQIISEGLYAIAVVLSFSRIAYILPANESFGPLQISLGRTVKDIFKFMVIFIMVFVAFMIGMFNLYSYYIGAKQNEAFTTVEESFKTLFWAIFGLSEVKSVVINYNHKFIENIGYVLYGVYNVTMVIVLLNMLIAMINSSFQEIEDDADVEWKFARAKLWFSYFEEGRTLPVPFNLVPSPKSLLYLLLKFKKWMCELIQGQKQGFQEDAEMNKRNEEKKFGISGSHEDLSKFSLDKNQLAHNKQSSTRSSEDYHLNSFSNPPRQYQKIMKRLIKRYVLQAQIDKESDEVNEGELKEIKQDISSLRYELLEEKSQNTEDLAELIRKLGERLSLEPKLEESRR
TRPC4 PAM = allosterically enhances the mouse TRPC4 cation channel; HEK293 TRPC4beta/mu-opioid, DAMGO EC20, Fluo-4 Ca2+ flux; hits give high values; actives 0.42% (n = 310,000); Q9QUQ5; B-score at 10 µM;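 active means B-score of calcium response area above 5 SD of library B-scores, with initial fluorescence ratio within 5 SD of library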;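 further: B-score of integrated fluorescence ratio over time as area under calcium response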
TRPC6 activator = mouse TRPC6 channel activation; HEK293-TRPC6 membrane potential dye fluorescence; hits give high values; B-score at 10 µM; actives 0.13% (n = 310,000);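 active means B-score of the integrated fluorescence ratio above library mean plus 3 SD, and starting fluorescence ratio within library mean plus 5 SD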;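 further: higher score means more depolarization so channel activation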
TRPC4 block = blocks the mouse TRPC4 cation channel. B-score at 10 µM. actives 0.39% (n = 300,000). HEK293 TRPC4beta/mu-opioid, DAMGO-evoked Fluo4 calcium flux; hits give low values. AID 2247;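 active means B-score over 3 SD under the library average, no early fluorescence shift, positive overall ratio signal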
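test system = HEK293 cells with stable TRPC4beta plus mu-opioid receptor expression | detection = Fluo4 Ca2+ flux fluorescence | read-out = integrated fluorescence ratio relative to baseline, converted to per-well B score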
* = called active by the depositor; i = inactive; . = not tested or not shown.

SMILES | TRPC4 act | TRPC6 inh | TRPC4 PAM | TRPC6 activator | TRPC4 block
Cc1cccc2cc(C(c3nnnn3Cc3ccccc3)N3CCN(C)CC3)c(=O)[nH]c12 (configuration not stated) | 47* | i | i | i | i
Cc1cc(C)c(NS(=O)(=O)c2ccc3c(c2)NC(=O)CCS3)c(C)c1 | i | i | i | i | i
CC1CCCC(C)N1CCCNC(=O)Cn1ncc2c3ccccc3n(C)c2c1=O (configuration not stated) | i | i | i | i | i
CN(C)S(=O)(=O)c1cccc(NC(=O)c2ccc(COc3ccccc3)cc2)c1 | i | i | i | i | i
COc1cccc(-c2nc(CS(=O)(=O)CC(=O)NCCCN3CC(C)CC(C)C3)c(C)o2)c1 (configuration not stated) | 65* | i | i | i | i
CC1(C)CC(=O)C(C=NCCN2CCN(C3CC(=O)N(c4cccc(Br)c4)C3=O)CC2)=C(O)C1 (configuration not stated) | i | i | 29* | i | i
CC1(C)CC(=O)C(C(C2=C(O)CC(C)(C)CC2=O)c2ccc(Br)s2)C(=O)C1 (configuration not stated) | i | i | 10* | i | i
COc1ccc(OC)c(N/C(N)=N/c2nc(C)cc(C)n2)c1 | i | i | i | i | i
CC(=O)N1N=C(c2c(-c3ccccc3)c3cc(Br)ccc3[nH]c2=O)CC1c1ccco1 (configuration not stated) | i | i | i | i | i
CN(C(=O)COC(=O)CCC(=O)c1ccc(Cl)cc1)c1c(N)n(Cc2ccccc2)c(=O)[nH]c1=O | i | i | i | i | i
COC(=O)CSc1nnc2n(C3CCCCC3)c(=O)c3c4c(sc3n12)CCCC4 | i | i | i | i | -6*
COc1cccc(C2=NN(C(=O)c3ccco3)C(c3ccco3)C2)c1 (configuration not stated) | i | i | i | i | -6*
CCN(CCNC(=O)C1CCN(S(=O)(=O)c2cccc3nsnc23)CC1)c1ccccc1 | i | i | i | i | i
CCOC(=O)c1[nH]c2ccc(F)cc2c1NC(=O)CN1CCc2cc(OC)c(OC)cc2C1 | i | i | i | i | i
CCOc1cc(/C=N/NC(=O)CN2CCCCC2)ccc1OCc1cccc(Cl)c1 | i | i | 11* | i | i
CCOC(=O)c1c(CN2CCOCC2)n(-c2ccccc2)c2cc(Br)c(O)c(CN(C)C)c12 | i | i | i | i | i
CCCCC(CC)C(=O)Nc1cc(C(=O)NCCC)ccc1N1CCC2(CC1)CC(c1cccc(Br)c1)=NO2 (configuration not stated) | i | i | i | i | i
CCCCC(=O)Nc1cccc2c1C(=O)N(c1ccccc1)C2=O | i | i | 24* | i | i
Cc1cc(C)c2oc(C(=O)N3CCN(C)CC3)cc(=O)c2c1 | i | i | i | i | i
CN1c2ccc([N+](=O)[O-])cc2N(C)C1(C)c1ccccc1 (configuration not stated) | i | i | i | i | i
O=C(Nc1nc2ccccc2n1CCOc1ccccc1)c1ccco1 | i | i | i | i | i
COc1cc2c(cc1OC)C(c1ccc(-c3ccc(Cl)cc3Cl)o1)=NCC2 | i | i | i | i | i
CC1(C)[C@@H](O)CC[C@]2(C)C3C(O)C=C4[C@H]5C[C@@](C)(C(=O)O)CC[C@]5(C)CC[C@]4(C)[C@]3(C)CC[C@@H]12 (some centres not stated) | 210* | i | i | i | -6*
Cc1c(C(=O)NCCc2ccccc2)oc2ccccc12 | i | i | 22* | i | i
Cc1nc2cc(C(F)(F)F)ccc2n1C1CCN(CC(=O)N2CCCC2)CC1 | i | i | i | i | i
SMILES | TRPC4 act | TRPC6 inh | TRPC4 PAM | TRPC6 activator | TRPC4 block
O=C(c1cccc([N+](=O)[O-])c1)N1CCCC(C(=O)N2CCCCCC2)C1 (configuration not stated) | i | i | 29* | i | i
CCc1ccc(NC(=O)N(CCN(C)C)C(C)c2cccnc2)cc1 (configuration not stated) | 72* | i | i | i | i
Cc1cccc(-c2sc(Nc3ccccc3)n[n+]2-c2ccc(F)cc2)c1 | i | i | i | i | i
CN(C)S(=O)(=O)c1ccc2c(c1)nc(CCC(=O)NCCc1ccc(Cl)cc1)n2C | i | i | i | i | i
O=c1[nH]ncc(N2CCN(C(c3ccccc3)c3ccccc3)CC2)c1Cl | i | i | i | i | -9*
COc1cc(CN2CCCC(C(=O)c3ccc4c5c(cccc35)CC4)C2)cc(OC)c1O (configuration not stated) | 44* | i | i | i | i
CCn1c(C)nc2cc(C(=O)N/N=C/c3cccc(O)c3O)ccc21 | i | i | 77* | i | i
Cc1ccc(C)c(-n2cc(CNC(C)Cn3cncn3)c(-c3ccccc3)n2)c1 (configuration not stated) | 66* | i | i | i | i
Cc1sc(NC(=O)c2ccco2)c(C(c2ccc(F)cc2)N2CCN(C)CC2)c1C (configuration not stated) | i | i | 34* | i | i
COc1ccccc1N1CCN(C(=O)c2sc3ncnc(N4CCN(c5ccccn5)CC4)c3c2C)CC1 | i | i | i | i | i
COc1ccc(-c2cc(C)no2)cc1S(=O)(=O)NCCCN(C)Cc1ccccc1 | i | i | 14* | i | i
COc1c(F)c(F)c(C(=O)O)c(Nc2ccc(C)cc2C)c1F | i | i | i | i | i
CSc1nc(N2CCOCC2)c2c3c(sc2n1)CCCC3 | i | i | i | i | -6*
CCCN(CCC)CCCNC(=O)C1CCN(S(=O)(=O)c2cccc3nsnc23)CC1 | 134* | i | i | i | i
COc1cccc(NC(=O)CN(C)C(=O)c2cccnc2Sc2ccc(C)c(C)c2)c1 | i | i | i | i | i
CCCOP(=O)(c1ccc(N(C)C)cc1)C(O)c1ccc(Cl)cc1Cl (configuration not stated) | i | i | 10* | i | i
CCN(CC)c1nc(N2CCOCC2)nc2ccccc12 | i | i | i | i | -6*
CSc1nc(NCc2ccco2)c2c3c(sc2n1)CN(C)CC3 | 64* | i | i | i | .
COc1ccc2c(C)cc(N3CCCCCC3)nc2c1 | i | i | i | i | -10*
CC(C)Cc1csc(NC(=O)c2ccc(Cl)cc2)c1C(=O)O | 48* | i | i | i | i
Cc1cccnc1NC(=O)c1ccc(Cl)c(S(=O)(=O)N2CCCCCC2)c1 | i | i | i | i | i
CCCCc1nc2ccccc2c(NC(=O)CNC(C)(C)C)c1CCC | i | i | i | i | i
COc1ccc(/C(O)=C/c2nc3ccc(C(=O)NCCc4cccc(C)c4)cc3[nH]c2=O)cc1OC | i | i | i | i | i
CCCCn1c(=N)n(CC(O)c2ccccc2)c2ccccc21 (configuration not stated) | i | i | i | i | i

High-throughput results (PubChem)
